Here are results for one compound from paper PMC8799877 (Acta Pharmaceutica Sinica. B, 2021).

Series [1] in a line: In vivo pharmacokinetic study. Also on record: species or system male Sprague-Dawley rats. Particulars: for CL_F_pred / Vz_F_pred: rats. The method in brief: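 Male SD rats (n = 3) dosed iv at 2 mg/kg or orally at 10 mg/kg. Plasma separated by centrifugation at 4 °C, 6000 rpm, 8 min, and analysed by LC–MS. Parameters reported as mean ± SD.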
Another series deals with BRD4 (Rattus norvegicus, UniProt A0A8I6A216). Nature of the series: Cellular thermal shift assay. The format is cell-based. Particulars: NRCFs, 10 μmol/L, 4 h, heated from 43 to 61 °C.
The next series has as its target BRD4(2) (Homo sapiens, UniProt O60885). Nature of the series: HTRF bromodomain binding assay, BRD4. Background: Time-resolved FRET reads energy transfer from a long-lived donor to a nearby acceptor.
A short description of series [2]: MTT cytotoxicity / cell viability in NRCMs. The format is cell-based. To be noted: Sprague-Dawley, rat, primary neonatal rat cardiac myocytes (NRCMs).
Series [3] can be described thus: MTT cytotoxicity / cell viability in NRCFs. The format is cell-based. Particulars: Sprague-Dawley, rat, primary neonatal rat cardiac fibroblasts (NRCFs).
For a further series, the target named is BRD4(1) (Homo sapiens, UniProt O60885). Nature of the series: HTRF bromodomain binding assay, BRD4.
The mark [4] stands for this setting: male, Sprague-Dawley, rat, plasma, iv, 2 mg/kg.
[5] abbreviates: male, Sprague-Dawley, rat, plasma, po, 10 mg/kg.

For `NS(=O)(=O)c1ccc(Nc2nc(-c3ccc(F)cc3)c3ccccc3n2)cc1` [Compound 28], in series [1] (setting [4]), the AUC(0-inf) (as a rule, total exposure, with the tail of the curve extrapolated) worked out at 7130 ng·h/mL; the AUC(0-t) (in general, the area under the concentration-time curve up to a stated or last time point) worked out at 7100 ng·h/mL; the Cmax (usually the maximum level reached in the sampled fluid or tissue) was found to be 2820 ng/mL; the MRT last (in general, a mean duration of stay, worked out from the concentration-time curve) is 3.46 h. The half-life (commonly the time needed for the level to fall by half in the phase considered) in series [1] (setting [4]) was 3.13 h. In addition, the bioavailability – broadly, dose-corrected exposure relative to a reference, in per cent – in series [1] (male, Sprague-Dawley, rat, plasma, oral, 10 mg/kg) came out at 43.1%. In series [1] (setting [5]), this compound displayed an AUC(0-inf) of 15400 ng·h/mL, an AUC(0-t) of 15300 ng·h/mL, a Cmax of 2170 ng/mL and an MRT last of 4.27 h. Moreover, in series [1] (setting [5]), the Tmax (usually the time at which the peak concentration occurs) amounted to 2.67 h and the half-life was 1.77 h. In series [1] (iv 2 mg/kg), the CL_F_pred stood at 4.67 mL/min/kg and the Vz_F_pred worked out at 1.27 L/kg. In series [1] (po 10 mg/kg), the CL_F_pred was found to be 12 mL/min/kg and the Vz_F_pred stood at 1.77 L/kg. Besides, the “BRD4 thermal stabilization (CETSA, Western blot)” value at BRD4 is “could efficiently stabilize BRD4 from 43 to 61 °C”. Further, the IC50 (commonly the concentration that gives 50% inhibition) on BRD4(2) stood at 0.242 ± 0.049 µM. For the same compound, in series [2], the midpoint of inhibition, the IC50 at 24 h, lay at 19.1 ± 1.4 µM. In series [3], the IC50 at 24 h was 48.2 ± 1.68 µM. On BRD4(1), this compound came in with an IC50 of 0.286 ± 0.046 µM.
